# ERa SRC1 inh: ER-alpha (human) coactivator binding inhibition; P03372; TR-FRET ER-alpha LBD / SRC-1 peptide, estradiol-bound; inhibition, % at 25.6 µM; hit rate 1.7% among 86,000; AID 629; in the data active = inhibition above about 50%;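 note: 0% = receptor plus peptide control and 100% = peptide only without receptor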
# ERb SRC1 inh: ER-beta (human) coactivator binding inhibition; Q92731; TR-FRET ER-beta LBD / SRC1-Cy5 peptide binding; receptor agonist-loaded with 1 µM estradiol; inhibition, % at 25.6 µM; hit rate 1.3% among 86,000; AID 633;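 active = compounds whose percent inhibition of the receptor-coactivator binding signal exceeds about 50% in the single-dose screen, limit read from the data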;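 note: 0% = receptor plus peptide wells without compound and 100% = peptide-only wells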
# Target sequence (Q92731 whole entry, looked up, the tested form may be a part): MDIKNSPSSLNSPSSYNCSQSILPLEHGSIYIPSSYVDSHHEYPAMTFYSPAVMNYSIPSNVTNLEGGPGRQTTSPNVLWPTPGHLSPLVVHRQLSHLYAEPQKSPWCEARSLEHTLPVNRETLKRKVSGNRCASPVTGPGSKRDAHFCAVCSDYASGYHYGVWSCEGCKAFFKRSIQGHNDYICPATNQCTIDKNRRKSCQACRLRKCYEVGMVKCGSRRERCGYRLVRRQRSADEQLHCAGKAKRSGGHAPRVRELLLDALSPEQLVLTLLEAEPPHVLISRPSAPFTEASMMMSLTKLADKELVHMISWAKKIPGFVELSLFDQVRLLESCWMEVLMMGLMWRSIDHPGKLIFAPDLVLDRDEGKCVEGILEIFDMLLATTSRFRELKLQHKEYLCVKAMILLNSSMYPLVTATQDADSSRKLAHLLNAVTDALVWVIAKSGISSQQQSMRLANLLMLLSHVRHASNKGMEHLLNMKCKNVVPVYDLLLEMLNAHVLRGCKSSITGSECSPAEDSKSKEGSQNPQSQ
# ERa coact pot: enhances coactivator binding to human estrogen receptor alpha; P03372; TR-FRET ERalpha-LBD/SRC-Cy5 coactivator binding, 2 h; 100 = basal binding, no effect; coactivator binding (% of control), % at 25.6 µM; hit rate 1.3% among 86,000; AID 639; in the data active = activity above about 200%;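 note: binding measured in presence of low estradiol as agonist stimulus; 0% = peptide alone without receptor and 100% = receptor with peptide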
# Lung fibro prol: blocks proliferation of human lung fibroblasts. viability, % at 10 µM. LL 47 human lung fibroblast viability, ATP luminescence; stronger effect = lower value. hit rate 1.1% among 85,000;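 active = viability at or below 50% in the single dose screen; inactive = viability above 50%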;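 note: compound exposure lasted 72 h before the ATP readout; 100% = median luminescence of untreated cell-only wells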
#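 Signal: luminescent ATP detection, CellTiter-Glo; assay system: LL 47 human lung fibroblasts; input: 1,150 cells/well; incubation: overnight cell rest, 72 h compound treatment at 37 °C; measure: % viability versus median cells-only luminescence; medium: IMEM growth medium with 15% fetal bovine serum; dosing: compound addition at 0.1% DMSO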
# H69AR growth 86K: blocks growth of human H69AR lung tumor cells. H69AR lung tumor viability, ATP luminescence, 72 h; stronger effect = lower value. viability, % at 10 µM. hit rate 6% among 85,000;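 active = viability at or below 40%; inactive = viability above 40%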;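 note: multidrug resistant small cell line overexpressing MRP-1 efflux transporter; 100% = mean luminescence of untreated control wells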
# HUVEC inhibit: inhibitors of human endothelial cell proliferation | HUVEC proliferation, CellTiter-Glo luminescence, 72 h; stronger effect = lower value | viability, % at 10 µM (by protocol) | hit rate 1.1% among 86,000 | AID 648;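 active = viability at or below 30%; inactive = viability above 30%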;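 note: 100% = median luminescence of DMSO-only cell control wells on each plate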
# Starred values were filed as active, the others as inactive; . = not tested or not shown; [ ] = dose if it differs, or a comment. The list is not random: actives were taken first. Their share in the collection is about 9.2%.
SMILES,ERa SRC1 inh,ERb SRC1 inh,ERa coact pot,Lung fibro prol,H69AR growth 86K,HUVEC inhibit
Cn1cc(C(=O)c2ccc(Cl)cc2Cl)cc1C(=O)N/N=C(\N)COc1cccc(C(F)(F)F)c1,-3,-6,91,77,27*,69
N#Cc1nc(-c2ccc(OCc3ccccc3)cc2)oc1NCc1cccnc1,4,-6,92,109,66,94
COc1ccc(OCC(O)Cn2cnc(-c3ccc(Br)cc3)c2)cc1 (configuration not stated),-29,-10,103,99,39*,84
Cn1cccc1Cc1nnc(SCC(=O)Nc2ccc3c(c2)OCCO3)n1CCc1ccccc1,11,16,72,95,90,94
CC(C)c1ccccc1NC(=O)c1cccc(NC(=O)c2ccccc2)c1,5,5,116,95,87,80
Fc1ccc(/C=C2\CCCC3=C2Nc2ncnn2C3c2ccc(F)cc2)cc1 (configuration not stated),1,-4,85,56,22*,37
COc1ccc(N2CC(C(=O)NCCCN3CCOCC3)CC2=O)cc1 (configuration not stated),-15,2,119,101,103,91
CCN(CC)C(=O)c1csc(Nc2ccc(C)cc2)n1,-7,0,116,96,.,99
CCn1cc(C(=O)NCc2ccc(Cl)cc2)c(=O)c2cc(S(=O)(=O)N3CCOCC3)ccc21,16,19,67,90,30*,86
COc1cc(NC(=O)CCNC(=O)Cn2cnc3ccccc3c2=O)cc(OC)c1OC,83*[fluorescence artefact?],9,82,109,89,93
O=C(Nc1ccc2c(c1)OCO2)N1CCN(C(=O)C2CCCO2)CC1 (configuration not stated),-17,-14,103,.,101,96
Nc1c(C(=O)NCc2ccc3c(c2)OCO3)c2nc3ccccc3nc2n1CCCN1CCOCC1,-15,-10,94,62,1.1*,20*
O=[N+]([O-])c1cccnc1N1CCC(c2cc(-c3ccc(Cl)cc3)n[nH]2)CC1,4,6,94,93,98,48
Cc1cccc(NC(=O)c2cc(N3CCOCC3)nc3ccccc23)c1,-2,7,78,94,86,95
Cc1cc(-c2nnc3n2N=C(c2ccc(-c4ccccc4)cc2)CS3)n[nH]1,44,27,92,60,3.9*,28*
Cc1ccc(-n2ncc3c(=O)[nH]c(SCC(=O)N4CCN(c5ccccc5)CC4)nc32)cc1,21,53*[fluorescence artefact?],151,98,59,98
Cc1ccc2c(c1)nnn2C1CCN(S(=O)(=O)c2ccc(C(=O)N(C)C3CCCCC3)cc2)CC1,-5,-4,90,103,32*,75
CNCCCOc1ccc(C(C)(C)c2ccccc2)cc1,-3,6,84,92,9.9*,86
CC(=O)NC1=NN(C(C)=O)C(C)(c2cccs2)S1 (configuration not stated),-7,-13,113,57,28*,76
CCn1c(SCC(=O)Nc2sc3c(c2C#N)CCCC3)nnc1-c1ccco1,4,2,99,104,66,91
COc1ccc(OCC(O)Cn2c(=N)n(Cc3ccccc3)c3ccccc32)cc1 (configuration not stated),-6,-9,115,60,82,73
CCOC(=O)CNC(=O)Nc1nnc(-c2ccc(OCC)cc2)o1,1,6,101,102,84,98
c1ccc(COc2ccc(OCCCN3CCCCC3)cc2)cc1,63*[fluorescence artefact?],-3,91,92,72,88
CC1=C(C(=O)OC(C)C)C(c2ccc(F)cc2)NC(=O)N1 (configuration not stated),2,-1,109,92,102,93
Nc1nc(-c2ccco2)cs1,-4,4,79,95,94,83
Cn1c(=O)[nH]c(=O)c2c1nc(CN1CCN(c3cccc(Cl)c3)CC1)n2CCN1CCOCC1,-2,-4,113,91,77,85
Cc1cc(C)c(C(=O)CSC2=NC(N)=C(C#N)C3(CCCCC3)C2C(N)=O)cc1C (configuration not stated),-1,-13,96,101,12*,90
CCCCNC(=O)CC1SC(=NCC)N(CC)C1=O (configuration not stated),5,-37,116,106,100,95

# Screening results as filed in PubChem.
